From ChEMBL document CHEMBL5724801, “EUbOPEN Chemogenomics Library - Multiplex” (2024)
Several values for one entry are separate records, joined by “and”; a condition that tells them apart may be missing. Equal values may be shown once.

Tested on: Fibroblast
Assay: Multiplex assay against human fibroblast
Format: toxicity, cell-based
In short: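 Compound was added to live cells that had been stained at seeding with Hoechst33342, BioTracker Green Microtubule Cytoskeleton Dye, MitoTracker Red and Annexin V Alexa Fluor 680, and imaging followed on a CQ1 microscope at 37°C and 5% CO2. CellPathfinder machine-learning gating divided cells into Hoechst high-intensity objects or normal cells, normal cells into healthy, pyknosed or fragmented nuclei, and pyknosed cells into mitotic or apoptotic. Tubulin, mitochondrial-mass and membrane-permeability phenotypes are per cents of healthy-nucleus cells.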

[1] = 12 h, 10 µM, compound concentration 10 uM
[2] = 24 h, 10 µM, compound concentration 10 uM
[3] = 48 h, 10 µM, compound concentration 10 uM
[4] = 12 h, 1 µM, compound concentration 1 uM
[5] = 24 h, 1 µM, compound concentration 1 uM
[6] = 48 h, 1 µM, compound concentration 1 uM

Structure (SMILES): CC(=O)O[C@H]1C(=O)[C@@]2(C)[C@H]([C@H](OC(=O)c3ccccc3)[C@]3(O)C[C@H](OC(=O)[C@H](O)[C@@H](NC(=O)c4ccccc4)c4ccccc4)C(C)=C1C3(C)C)[C@]1(OC(C)=O)CO[C@@H]1C[C@@H]2O [PACLITAXEL]
- Population Apoptotic (%) [1]: 65% and 39%
- Population Fragmented Nuclei (%) [1]: 19% and 34%
- Population Healthy Nuclei (%) [1]: 63% and 39%
- Population Hoechst High Intensity Objects (%) [1]: 5% and 1%
- Population Membrane Permeable-Phenotype (%) [1]: 0% and 6%
- Population Mitochondria Different-Phenotype (%) [1]: 10% and 13%
- Population Mitotic Cells (%) [1]: 34% and 60%
- Population Normal (%) [1]: 94% and 98%
- Population Pyknosed Nuclei (%) [1]: 16% and 25%
- Population Tubulin-Different-Phenotype (%) [1]: 17% and 44%
- Total Cell Count [1]: 167 and 111
- Population Apoptotic (%) [2]: 70% and 30%
- Population Fragmented Nuclei (%) [2]: 19% and 36%
- Population Healthy Nuclei (%) [2]: 63% and 45%
- Population Hoechst High Intensity Objects (%) [2]: 1% and 2%
- Population Membrane Permeable-Phenotype (%) [2]: 0% and 6%
- Population Mitochondria Different-Phenotype (%) [2]: 9% and 10%
- Population Mitotic Cells (%) [2]: 29% and 70%
- Population Normal (%) [2]: 98% and 97%
- Population Pyknosed Nuclei (%) [2]: 16% and 18%
- Total Cell Count [2]: 164 and 114
- Population Apoptotic (%) [3]: 76% and 54%
- Population Fragmented Nuclei (%) [3]: 31% and 48%
- Population Healthy Nuclei (%) [3]: 50% and 42%
- Population Hoechst High Intensity Objects (%) [3]: 4% and 0%
- Population Membrane Permeable-Phenotype (%) [3]: 0% and 3%
- Population Mitochondria Different-Phenotype (%) [3]: 16% and 9%
- Population Mitotic Cells (%) [3]: 23% and 45%
- Population Normal (%) [3]: 95% and 100%
- Population Pyknosed Nuclei (%) [3]: 17% and 8%
- Population Tubulin-Different-Phenotype (%) [3]: 20% and 40%
- Total Cell Count [3]: 177 and 129

Structure (SMILES): CC(=O)NCC(=O)N1[C@@H]2CC[C@H]1c1ccc(Nc3ncc(C(F)(F)F)c(NC4CCC4)n3)cc12 [PF-03814735]
- Population Apoptotic (%) [4]: 14.81% and 22.73%
- Population Fragmented Nuclei (%) [4]: 12.78% and 6.01%
- Population Healthy Nuclei (%) [4]: 72.22% and 81.97%
- Population Hoechst High Intensity Objects (%) [4]: 0%
- Population Membrane Permeable-Phenotype (%) [4]: 4.62% and 4%
- Population Mitochondria Different-Phenotype (%) [4]: 7.69% and 10.67%
- Population Mitotic Cells (%) [4]: 85.19% and 77.27%
- Population Normal (%) [4]: 100%
- Population Pyknosed Nuclei (%) [4]: 15% and 12.02%
- Population Tubulin-Different-Phenotype (%) [4]: 20% and 22.67%
- Total Cell Count [4]: 180 and 183
- Population Apoptotic (%) [1]: 46.51% and 79.49%
- Population Fragmented Nuclei (%) [1]: 20.25% and 27.83%
- Population Healthy Nuclei (%) [1]: 53.37% and 53.77%
- Population Hoechst High Intensity Objects (%) [1]: 0%
- Population Membrane Permeable-Phenotype (%) [1]: 25.29% and 34.21%
- Population Mitochondria Different-Phenotype (%) [1]: 17.24% and 20.18%
- Population Mitotic Cells (%) [1]: 53.49% and 20.51%
- Population Normal (%) [1]: 100%
- Population Pyknosed Nuclei (%) [1]: 26.38% and 18.4%
- Population Tubulin-Different-Phenotype (%) [1]: 36.78% and 78.07%
- Total Cell Count [1]: 163 and 212
- Population Apoptotic (%) [5]: 18.18% and 31.25%
- Population Fragmented Nuclei (%) [5]: 18.48% and 9.2%
- Population Healthy Nuclei (%) [5]: 75.54% and 81.61%
- Population Hoechst High Intensity Objects (%) [5]: 0%
- Population Membrane Permeable-Phenotype (%) [5]: 9.35% and 5.63%
- Population Mitochondria Different-Phenotype (%) [5]: 5.76% and 6.34%
- Population Mitotic Cells (%) [5]: 81.82% and 68.75%
- Population Normal (%) [5]: 100%
- Population Pyknosed Nuclei (%) [5]: 5.98% and 9.2%
- Population Tubulin-Different-Phenotype (%) [5]: 17.99% and 28.87%
- Total Cell Count [5]: 184 and 174
- Population Apoptotic (%) [2]: 39.13% and 90.32%
- Population Fragmented Nuclei (%) [2]: 24.36% and 32.26%
- Population Healthy Nuclei (%) [2]: 46.15% and 39.17%
- Population Hoechst High Intensity Objects (%) [2]: 0%
- Population Normal (%) [2]: 100%
- Population Pyknosed Nuclei (%) [2]: 29.49% and 28.57%
- Population Tubulin-Different-Phenotype (%) [2]: 31.94% and 67.06%
- Total Cell Count [2]: 156 and 217
- Population Fragmented Nuclei (%) [6]: 18.54% and 6.41%
- Population Healthy Nuclei (%) [6]: 75.28% and 89.74%
- Population Hoechst High Intensity Objects (%) [6]: 0%
- Population Membrane Permeable-Phenotype (%) [6]: 1.49% and 7.14%
- Population Normal (%) [6]: 100%
- Population Pyknosed Nuclei (%) [6]: 6.18% and 3.85%
- Population Tubulin-Different-Phenotype (%) [6]: 14.18% and 30.71%
- Total Cell Count [6]: 178 and 156
- Population Apoptotic (%) [3]: 36.84% and 83.78%
- Population Fragmented Nuclei (%) [3]: 23.6% and 31.34%
- Population Healthy Nuclei (%) [3]: 64.6% and 51.61%
- Population Hoechst High Intensity Objects (%) [3]: 0%
- Population Mitochondria Different-Phenotype (%) [3]: 26.92% and 25%
- Population Normal (%) [3]: 100%
- Population Pyknosed Nuclei (%) [3]: 11.8% and 17.05%
- Total Cell Count [3]: 161 and 217
